For 80 compounds, inhibition results are on record in PubChem BioAssay AID743256 (The Scripps Research Institute Molecular Screening Center, 2014).

The whole screen tested about 2,900 compounds, of which about 1,300 (45%) were called active.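 The calls were made as follows: active = mean inhibition over the triplicate runs exceeds the activity threshold set in the earlier primary screen (cut at about 20% in these data); inactive = the rest.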 The set was probably picked from earlier hits. A selection follows.

Disintegrin and metalloproteinase domain-containing protein 10 (Homo sapiens), sequence (O14672 214-748 limits assumed): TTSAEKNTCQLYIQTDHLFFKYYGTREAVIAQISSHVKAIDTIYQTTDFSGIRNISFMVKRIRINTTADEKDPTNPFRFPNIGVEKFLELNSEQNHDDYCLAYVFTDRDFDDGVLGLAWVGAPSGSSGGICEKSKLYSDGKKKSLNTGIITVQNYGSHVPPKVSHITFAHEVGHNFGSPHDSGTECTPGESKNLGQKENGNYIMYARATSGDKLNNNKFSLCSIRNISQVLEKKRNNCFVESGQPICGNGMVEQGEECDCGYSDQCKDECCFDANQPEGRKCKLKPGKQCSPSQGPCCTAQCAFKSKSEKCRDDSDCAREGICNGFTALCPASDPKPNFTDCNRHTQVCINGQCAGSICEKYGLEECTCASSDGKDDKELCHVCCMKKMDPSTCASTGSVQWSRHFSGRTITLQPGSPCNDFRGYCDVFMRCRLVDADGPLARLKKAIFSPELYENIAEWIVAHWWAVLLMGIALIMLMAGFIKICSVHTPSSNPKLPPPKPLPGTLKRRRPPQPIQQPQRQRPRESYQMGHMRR

The target of this test is Disintegrin and metalloproteinase domain-containing protein 10 (Homo sapiens) (UniProt O14672). As to the kind of experiment: ADAM10 inhibitors, counter-screen for ADAM17 exosite inhibitor project, biochemical, FRET, human ADAM10 (AID 743256).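 Also: 0% = DMSO wells and 100% = marimastat wells.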 Particulars: recombinant ADAM10, EDANS/DABCYL FRET peptide cleavage, 3 h; at 6.95 µM; active compounds read high. Summed up:
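System: ADAM10; Buffer or medium: HEPES/Brij buffer, pH 7.5; Also added: DM2 FRET peptide substrate; Compound dosing: single nominal concentration per compound; Times: 30 min plus 3 h, 25 °C; Detection: EDANS fluorescence, excitation 359 nm, emission 460 nm; Read-out basis: percent inhibition scaled between DMSO and marimastat control wells; Benchmarks: marimastat and DMSO wells.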
Consider `O=C(NCc1ccccc1)C1=C[C@@H](c2ccc(C(F)(F)F)cc2)C[C@@H](OCc2ccc(CO)cc2)O1`, for which the inhibition is 44.5% (active).

In the case of `COc1ccc(C(N)c2csc(NC(=O)Nc3cccc(C(F)(F)F)c3)n2)cc1` (stereo not given), the inhibition was 14.4% (inactive).

Consider `CC(=O)Nc1ccc(S(=O)(=O)Oc2ccc(Br)cc2C(=S)N2CCOCC2)cc1`, for which the inhibition was 13.5% (inactive).

As to `O=C(COC(=O)CCCSc1nc2ccccc2[nH]1)Nc1ccc(Oc2ccccc2)cc1`, the inhibition was 39.3% (active).

With `O=C1[C@H]2[C@@H](c3ccc(C(F)(F)F)cc3)N[C@]3(CCCN(Cc4ccc(Br)cc4)C3=O)[C@H]2C(=O)N1Cc1ccccc1`, the inhibition is 32.2% (active).

In the case of `Cc1nnc(SCC(=O)Nn2cnnc2)s1`, the inhibition was -7.63% (inactive).

As for `O=C(COC(=O)c1ccccc1)Nc1ccccc1Sc1ccccc1`, the inhibition was 20.3% (active).

On to `CN(C)S(=O)(=O)c1cccc(NC(=O)COC(=O)C2(c3ccccc3F)CCCC2)c1`, for which the inhibition is 28% (active).

On to `Cn1c(=O)c2c(nc(N/N=C/c3cccs3)n2Cc2ccc(Br)cc2)n(C)c1=O`, for which the inhibition was -80.2% (inactive).

With `N#C/C(=C/c1ccc(N2CCCCC2)o1)C(=O)NCCc1c[nH]c2ccccc12`, the inhibition was 23.4% (active).

Take `CC1(C)C=Cc2c(ccc3c2OC[C@@H](c2ccc(O)cc2O)C3)O1`: the inhibition was 24.2% (active).

Regarding `COc1cc(NC(=O)CCS(=O)(=O)c2ccc3c(c2)oc(=O)n3C)cc(OC)c1`, the inhibition was 11.3% (inactive).

As to `CCOc1ccccc1C1CC(c2cccc(NS(C)(=O)=O)c2)=NN1C(=O)c1ccccc1` (stereo not given), the inhibition was -1.35% (inactive).

`CN(C(=O)c1cccc(NC(=O)Cc2cccc([N+](=O)[O-])c2)c1)C1CCCCC1`: the inhibition was 19.9% (active).

For the compound `CCc1cccc(NC(=O)COC(=O)C2CCN(c3ccc(C(F)(F)F)cn3)CC2)c1`, the inhibition was 25.6% (active).

For `COc1ccc(S(=O)(=O)Nc2ccc(O)c(Sc3nc4ccccc4s3)c2)cc1`, the inhibition was 20.5% (active).

As for `COC(=O)N(C)C[C@@H]1OCc2cnnn2CCCC(=O)N([C@@H](C)CO)C[C@@H]1C`, the inhibition is -8.98% (inactive).

`Cc1cc(C)cc(NC(=S)NCCc2c[nH]c3ccccc23)c1`: the inhibition is 14% (inactive).

As for `CC(C)(C)N1C(=O)[C@H]2[C@@H](c3ccc(Br)cc3)N3C(=O)N(c4cccc(Cl)c4)C(=O)[C@@]3(C)[C@H]2C1=O`, the inhibition is 22.2% (active).

`COc1cccc(/C=N/NC(=O)c2cccc([N+](=O)[O-])c2)c1OS(=O)(=O)c1ccc(C)cc1`: the inhibition was 27.1% (active).

`Cn1nc(C(F)(F)F)c(C(=O)Nc2cccc(C(F)(F)F)c2)c1SCc1ccc(Cl)cc1`: the inhibition was 37.8% (active).

As to `O=C(C[C@H]1C(=O)N(c2ccc(F)c(F)c2)C[C@@H]1Cc1ccccc1)Nc1ccccc1`, the inhibition is 26.5% (active).

For `COc1ccc(C(CNC(=O)c2cc(S(=O)(=O)Nc3cccc(C)c3)ccc2C)N2CCCC2)cc1` (stereo not given), the inhibition is 6.83% (inactive).

`O=C(CSc1nc(-c2ccccc2)cs1)Nc1cccc([N+](=O)[O-])c1`: the inhibition is 24.3% (active).

On to `CN(C)c1ccc(NC(=O)NC2CCCCN(Cc3ccc(Cl)cc3)C2=O)cc1` (stereo not given), for which the inhibition is 1.4% (inactive).

`O=C(Nn1c(SCc2ccc([N+](=O)[O-])cc2)nc2ccccc2c1=O)c1ccc(F)cc1`: the inhibition was 30.6% (active).

With `COc1ccc([C@@H]2[C@@H]3C(=O)N(C(C)(C)C)C(=O)[C@@H]3[C@]3(Cc4ccccc4)C(=O)N(c4cccc(Br)c4)C(=O)N23)cc1`, the inhibition is 28.6% (active).

With `Cc1ccc(-n2c(COc3ccccc3)nnc2SCC(=O)Nc2ccc3c(c2)OCCO3)cc1`, the inhibition is 25.8% (active).

For the compound `CCCCCC(=O)N1C[C@H](O)[C@@H](n2cc(COC(=O)c3ccccc3)nn2)C[C@@H]1c1ccc(C)cc1`, the inhibition was 22.1% (active).

`O=C(COc1ccc(Cl)cc1)N1CCN(c2cccc(C(F)(F)F)c2)CC1`: the inhibition is 18.6% (inactive).

On to `CC(C)(C)OC(=O)N1CCC(NC(=O)c2[nH]cnc2C(=O)N[C@@H](Cc2ccccc2)C(=O)OCc2ccccc2)CC1`, for which the inhibition is 35.8% (active).

Turning to `O=C(CSc1nnc(Nc2ccccc2)s1)Nc1cccnc1Cl`, the inhibition is 10.6% (inactive).

Regarding `CCOc1ccccc1CNS(=O)(=O)c1cc(-c2cc(C)no2)ccc1C`, the inhibition is 1.34% (inactive).

For `O=C(c1ccccc1)N1CCN(c2ccc([N+](=O)[O-])c(NCc3ccco3)c2)CC1`, the inhibition is 14.8% (inactive).

In the case of `COc1ccc(CN(C)C(=O)CC(c2ccccc2)c2ccccc2)cc1`, the inhibition was 7.1% (inactive).

Turning to `CCOc1ccc(OCC)c(-c2c(=O)n(OCc3ccc(Cl)cc3)c3ccccc3[n+]2[O-])c1`, the inhibition is -2.21% (inactive).

For `Cc1ccc(-c2n[nH]c(=S)n2/N=C/c2cc3c(cc2[N+](=O)[O-])OCO3)cc1`, the inhibition is 4.16% (inactive).

As for `O=C(CSCc1ccc(Br)cc1)Nc1ccc(S(=O)(=O)N2CCCCCC2)cc1`, the inhibition was 23% (active).

Take `COc1ccc(CC(=O)c2ccc(O)cc2O)cc1OC`: the inhibition was 6.86% (inactive).

For `C#CCN(C[C@H]1[C@H](OC(=O)NC2CCCC2)[C@H](OC(=O)NC2CCCC2)C[C@H]2C(=O)N(c3ccccc3)C(=O)[C@@H]12)S(=O)(=O)c1ccc(C)cc1`, the inhibition is 19.1% (inactive).

For the compound `CCn1c(Cc2cccs2)nnc1SCC(=O)c1ccc(C)cc1`, the inhibition was 2.71% (inactive).

Regarding `COCCNC(=O)C(c1ccc(C)o1)N(Cc1ccccc1)C(=O)Cn1nnc2ccccc21` (stereo not given), the inhibition was -7.67% (inactive).

For `N/C(Cc1ccc([N+](=O)[O-])cc1)=N\OC(=O)COc1ccc2ccccc2c1`, the inhibition is 11.5% (inactive).

On to `CCOc1ccc(Nc2nc(Cc3nnc(SCC(=O)c4ccc(C)cc4)o3)cs2)cc1`, for which the inhibition is 17.9% (inactive).

Take `Cc1ccc(OCCOCCOc2ccc(Br)cc2/C=N\NC(=O)c2ccncc2)cc1`: the inhibition was 13.6% (inactive).

Turning to `Cc1ccc(/C=N/NC(=O)CSc2nc3ccccc3o2)cc1`, the inhibition was 5.15% (inactive).

For the compound `COc1ccc(S(=O)(=O)N2CCCCC2)cc1Br`, the inhibition was 10.7% (inactive).

As to `COc1ccc(C(=O)NN2C(=O)C3C(c4ccccc4)C=CC(c4ccccc4)C3C2=O)cc1` (stereo not given), the inhibition was 25.6% (active).

Regarding `C=CC(COCc1ccccc1)N(CC(=O)OC)S(=O)(=O)c1cc(Br)ccc1OC` (stereo not given), the inhibition was 13.2% (inactive).

As for `O=C(CC1SC(=Nc2ccccc2)N(Cc2ccccn2)C1=O)Nc1cccc(Cl)c1` (stereo not given), the inhibition was 35% (active).

Take `O=C(Cc1ncc(C(F)(F)F)cc1Cl)Nc1cccc(Br)c1`: the inhibition was 6.87% (inactive).

With `Cc1ccc(Cn2nnc3c(=O)[nH]c(C4CCN(S(=O)(=O)/C=C/c5ccccc5)CC4)nc32)cc1`, the inhibition is 41.6% (active).

For `FC(F)(F)Oc1ccccc1C(c1nnnn1C1CCCCC1)N1CCN(C/C=C/c2ccccc2)CC1` (stereo not given), the inhibition is 17.1% (inactive).

Take `NS(=O)(=O)c1ccc(NC(=O)COC(=O)C2(c3ccc(F)cc3)CCCC2)cc1`: the inhibition is 24.3% (active).

Turning to `Cc1ccc(S(=O)(=O)NCCSc2ccccc2)cc1[N+](=O)[O-]`, the inhibition was 6.91% (inactive).

Turning to `COc1ccc(C(=O)Nc2ccc(C3(C#N)CCCC3)cc2)cc1OC`, the inhibition was -1.52% (inactive).

Regarding `S=C(NCc1ccc(Cl)cc1)NC12CC3CC(CC(C3)C1)C2`, the inhibition was 22.6% (active).

`Cc1onc(C(=O)NN)c1-c1csc(COc2ccccc2)n1`: the inhibition is -5.47% (inactive).

For `Cn1nc(C(F)(F)F)c2cc(NC(=O)OCC(C)(C)C)sc21`, the inhibition was 13% (inactive).

As to `C=CCOc1ccccc1/C=N/NC(=O)Cc1ccccc1`, the inhibition is -0.63% (inactive).

With `O=C(OCc1ccc(-c2ccccc2)cc1)c1cccc(O)c1`, the inhibition is 22.9% (active).

For `COc1ccccc1C(=O)NCC(=O)OCC(=O)NNC(=O)c1ccc(Br)cc1`, the inhibition is 3.18% (inactive).

As to `COc1cc(/C=N/n2c(C)n[nH]c2=S)ccc1OCc1ccccc1`, the inhibition was -1.14% (inactive).

As for `Cc1ccc(-c2nnc(SCC(=O)Nc3ccc(Oc4ccccc4)cc3)n2Cc2ccco2)cc1`, the inhibition is 30.9% (active).

As to `O=C1NC(=O)C(c2ccc(Cl)cc2)N1` (stereo not given), the inhibition is 6.62% (inactive).

On to `COC(C(=O)Nc1ccc(S(=O)(=O)Nc2ccc(C)c(C)c2)cc1)c1ccccc1` (stereo not given), for which the inhibition is 29.4% (active).

Regarding `CCOC(=O)c1c(Cc2ccc(Cl)cc2)c[nH]c1C`, the inhibition was 19.5% (inactive).

Take `COc1cc(C2CC(=O)N3CN(Cc4ccccc4)CSC3=C2C#N)ccc1OCc1ccccc1` (stereo not given): the inhibition is 26.5% (active).

In the case of `CCCn1nc(C(=O)NNC(=O)CSCC(=O)Nc2cc(C)on2)c2ccccc2c1=O`, the inhibition was -0.39% (inactive).

`CC(C)N(C(=O)[C@H]1C[C@H](CC(=O)NC(C)(C)C)C(=O)N2CCc3c([nH]c4ccc(Cl)cc34)[C@]12C)C(C)C`: the inhibition is 15.5% (inactive).

With `Cc1ccc(C)c(NC(=S)NNC(=S)Nc2ccc(C(C)C)cc2)c1`, the inhibition was 32.5% (active).

With `Cc1ccc(OCc2nnc(SC/C=C/c3ccccc3)n2Cc2ccco2)cc1`, the inhibition is 18.7% (inactive).

As to `C=CC[C@H](CC(=O)N(CCO)Cc1ccccc1)C(=O)N[C@@H](COC(=O)[C@@H](CC=C)Cc1ccc(F)cc1)Cc1ccccc1`, the inhibition is 25.1% (active).

As for `COc1ccc(CC(N)c2csc(NC(=O)NC(c3ccccc3)c3ccccc3)n2)cc1` (stereo not given), the inhibition was 5.76% (inactive).

As to `CC1(Cc2cccc(C#N)c2)C(=O)Nc2ccc(-c3cccc(C(F)(F)F)c3)cc21` (stereo not given), the inhibition was 36.6% (active).

As to `CC(C)Oc1cc(F)ccc1-c1cc(C(=O)Nc2cccc(Cl)c2)[nH]n1`, the inhibition is 25.8% (active).

For the compound `COc1ccc(C(=O)C2CCCN(S(=O)(=O)c3cccc(C)c3)C2)c(C)c1` (stereo not given), the inhibition was 11.7% (inactive).

On to `CCN1C(=O)C(CC(=O)Nc2cc(C)ccc2C)SC1=Nc1ccc(S(N)(=O)=O)cc1` (stereo not given), for which the inhibition was 5.34% (inactive).

For `CC(C)(C)OC(=O)CNC(=O)c1[nH]cnc1C(=O)N[C@@H](Cc1ccccc1)C(=O)OCc1ccccc1`, the inhibition was 42.9% (active).

Take `O=C(CSc1nc(Nc2ccccc2)nc(N2CCOCC2)n1)Nc1cc(Cl)ccc1O`: the inhibition is 33.4% (active).
